Screens: PubChem BioAssay, several laboratories
Compounds with a hit are over-represented: about 4.3% of the library has one in this group of screens.
APP 5'UTR act: activates APP 5'UTR luciferase reporter; SH-SY5Y APP 5'UTR luciferase reporter, luminescence; zero percent = DMSO vehicle wells; activation, % at 2 µM; 190,000 compounds, 1% hits; AID 1276;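 active = activation above a set limit, based on mean plus 3 SD of controls, cut at about 140% in these data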
FLuc inh counter: counter-screen for luciferase assay inhibitors: firefly luciferase inhibition; P08659; inhibition, % at 10 µM; 200,000 compounds, 1.5% hits; AID 1006; ATPLite firefly luciferase biochemical luminescence, 10 min;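 active = inhibition above about 50% when tested at 10 µM, limit read from the data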
Target sequence (P08659 whole entry, looked up): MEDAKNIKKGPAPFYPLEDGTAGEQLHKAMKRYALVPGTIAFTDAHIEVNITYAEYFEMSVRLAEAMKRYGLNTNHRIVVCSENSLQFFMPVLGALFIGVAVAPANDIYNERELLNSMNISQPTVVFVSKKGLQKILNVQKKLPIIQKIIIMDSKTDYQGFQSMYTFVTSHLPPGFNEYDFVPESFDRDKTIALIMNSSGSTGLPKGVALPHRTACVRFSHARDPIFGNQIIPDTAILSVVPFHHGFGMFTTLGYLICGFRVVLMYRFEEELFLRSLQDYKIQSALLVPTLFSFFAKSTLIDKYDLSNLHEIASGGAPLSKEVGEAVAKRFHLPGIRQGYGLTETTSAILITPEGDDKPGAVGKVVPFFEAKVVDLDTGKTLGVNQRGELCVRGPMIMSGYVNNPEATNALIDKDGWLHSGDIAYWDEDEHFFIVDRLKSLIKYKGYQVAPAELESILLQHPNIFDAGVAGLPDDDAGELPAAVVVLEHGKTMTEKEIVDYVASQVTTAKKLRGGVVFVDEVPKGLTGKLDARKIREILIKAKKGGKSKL
STAT1 activator: activators of IFN-gamma induced STAT1 signaling | NIH 3T3 STAT1-luciferase reporter, luminescence; 100% = IFN-gamma alone, no compound | activation (% of control), % at 5.5 µM | 200,000 compounds, 2.6% hits | AID 932;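 active = activation above the screen-wide mean activation plus 3 SD, cut at about 130% in these data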;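 also: raw ratio to IFN-gamma control signal so 100% means no change and 0% no light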
FLuc act counter: firefly luciferase counter-screen for stimulation assays | P08659 | ATPlite luciferase biochemical, luminescence, 10 min; 0 = ATP-free wells, 1 = DMSO control | activation factor at 10 µM | 200,000 tested, under 10 active | AID 1027;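 active = luciferase activation factor, scaled between plate controls, of at least 2 with compound at 10 µM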
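Assay system – cell-free luciferase reagent · Medium – PBS-based ATP solution · Dosing – test compounds dosed from 2 mM stocks in 100% DMSO · Timing – 10 min, room temperature · Technique – light output (luminescence) · Measure – luminescence gain marking luciferase activators · Controls – No-ATP low control, compound-free enzyme-plus-ATP high control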
NF-kB neuron act: compounds increasing NF-kB expression in human neuronal cells. NF-kB reporter expression; stronger effect = higher value. fold change at 12.5 µM. 190,000 compounds, 1.6% hits. AID 1239; in the data active = fold change above about 3.3
Active calls of the source: *; x = no result shown.

SMILES	APP 5'UTR act	FLuc inh counter	STAT1 activator	FLuc act counter	NF-kB neuron act
CSc1ccc(-c2nnn(Cc3ccccn3)n2)cc1	69	20	140*	0.8	2.9
Cc1cc(N2CCC(C)CC2)n2nc(C)c(-c3ccccc3)c2n1	-4	-4	98	1	1.1
CCC(=O)N1N=C(c2ccc(NS(C)(=O)=O)cc2)CC1c1ccc(N(C)C)cc1 (stereo not drawn)	24	-3	129*	1	2
CNc1nc(-c2ccccn2)nnc1-c1ccccc1	-11	-2	102	1	13*
Clc1ccc(/C=C/c2nc3ccccc3[nH]2)cc1	x	96*	52	0	3.8*
COc1cc(NC(=O)c2cccc(Cl)c2)ccc1NC(=O)c1cccs1	6	-5	87	1	0.85
COc1ccc(NC(=O)C(CC(=O)O)Cc2ccc(C)cc2)cc1 (stereo not drawn)	-6	-5	99	1.1	1.1
O=C(CCc1ccccc1)Nc1ccc(Cl)cn1	-75	5	130*	1	1.9
Cc1cccc(NC(=O)c2cnc3ccccn3c2=O)c1	113	84*	117	0.2	2.2
O=C(Nc1cccc(-c2nc3ccccc3s2)c1)c1cc(=O)c2ccccc2o1	26	2	109	1	0.65
Cc1ccc(N=Cc2nc(-c3ccco3)oc2O)cc1	75	36	141*	0.6	3.5*
O=C(/C(C=Nc1cccc(C(F)(F)F)c1)=C(/O)c1ccco1)C(F)(F)F	25	24	108	0.8	1.6
CCc1ccc(-c2ccc(C(=O)C(F)(F)F)[nH]2)cc1	179*	5	124	0.9	4.5*
Cc1c(Br)c([N+](=O)[O-])nn1CC(=O)c1ccccc1	3	-11	102	1.1	1.3
Cc1nc(NC(=S)NC(=O)c2cccs2)ccc1Br	68	58*	101	0.4	2.2
Cc1ccc(C2NC(=O)c3c(sc4c3CCN(C)C4)N2)s1 (stereo not drawn)	10	3	138*	1	1.2
Cc1ccc2nc(NCc3ccccc3)[nH]c2c1	-10	24	116	0.8	4.8*
Cc1cc(N2CCCCC2)n2ncc(-c3ccc(Cl)cc3)c2n1	38	17	139*	0.8	1.1
c1ccc(-c2noc(-c3ccc4c(c3)OCO4)n2)cc1	167*	69*	99	0.3	3.9*
O=C(/C=C/c1ccc(Cl)cc1)Nc1nccs1	184*	44	109	0.6	8.5*
CCCn1c(C)cc(C(=O)COC(=O)c2ccc(Cl)c(S(=O)(=O)N3CCCC3)c2)c1C	-20	32	106	0.7	0.93
CSc1ccc(/C=C/C(=O)c2ccc(O)cc2)cc1	73	70*	108	0.3	3.4*
COC(=O)C1=C(SC)N(c2ccccc2)C(c2ccccc2)CC1=O (stereo not drawn)	-11	-6	92	1.1	1
COc1cccc(N2CCN(c3cnc4ccccc4n3)CC2)c1	41	5	134*	1	1.1
Oc1c(CN2CCOCC2)cc(COCc2ccccc2)c2cccnc12	-92	-5	119	1.1	4.2*
SMILES	APP 5'UTR act	FLuc inh counter	STAT1 activator	FLuc act counter	NF-kB neuron act
CCNC(=O)c1ccc(CSc2ccc(Cl)cc2)cc1	6	-6	110	1.1	1.2
O=Nc1c(O)n(Cc2cccc(C(F)(F)F)c2)c2ccccc12	-4	-5	89	1.1	0.57
O=C(NC(=S)N1CCc2ccccc21)c1ccccc1	16	52*	88	0.5	0.88
Cc1ccccc1C(=O)Nc1ccccc1C(=O)N/N=C\c1ccco1	18	23	99	0.8	1.2
COc1ccc(/C=C(\C#N)C(=O)OCCNC(=O)c2ccncc2)cc1	1	-6	98	1.1	0.98
Cc1ccnc(N2C(=O)c3ccccc3C2O)c1 (stereo not drawn)	153*	36	123	0.6	2.6
CCN(CC)S(=O)(=O)c1ccc(=O)[nH]c1	22	-9	98	1.1	1.1
CCc1c(C)[nH]c2nc3ccccc3n2c1=O	-25	-3	104	1	1
Cc1ccc(S(=O)(=O)N2CCC(C(=O)OCc3ccc([N+](=O)[O-])cc3)CC2)cc1	-14	-3	104	1	1.1
Nc1ccc(/C=C/C(=O)c2cccs2)cc1	143*	77*	122	0.2	5.9*
N#CCCn1ccc(NC(=O)c2ccc(Cl)cc2)n1	10	4	105	1	1.3
O=C(Nc1ccc(OC(F)(F)F)cc1)c1ccc2ccccc2n1	32	7	103	0.9	1.6
Cc1ccc(/C=N/NC(=S)N2CCOCC2)cc1	64	21	131*	0.8	1.6
Clc1ccc(-c2csc(N3CCC(c4ccccc4)C3)n2)cc1 (stereo not drawn)	10	6	132*	0.9	2.4
CCOc1ccccc1N1CC(O)=C(c2nc3ccccc3s2)C1=N	-92	-4	118	1	0.47
O=C(CN1CCN(S(=O)(=O)c2ccc3ccccc3c2)CC1)Nc1ccc2c(c1)CCC2	-2	1	110	1	0.9
CCOC(=O)NC(=O)c1cn(CCNCCO)c(=O)[nH]c1=O	3	-4	96	1	0.96
CCCOc1ccc(/C=N/Nc2ccccn2)cc1OC	118	58*	148*	0.4	2.4
Cc1cccc2sc(NNC(=O)c3ccc4c(c3)OCCO4)nc12	17	-7	106	1.1	1.5
CCOC(=O)Cc1cc(=O)n2[nH]c(-c3ccc(C)cc3)cc2n1	6	54*	103	0.5	0.99
CCc1ccc2nc(N)sc2c1	56	56*	106	0.4	0.95
CC(=O)/C(=N/Nc1ccc(C)cc1)Sc1nnc(CCc2ccccc2)n1-c1ccccc1	-1	-3	100	1	4.4*
CCOC(=O)c1sc(NC(=O)Nc2cccc(Cl)c2)cc1C	105	46	117	0.5	1.1
COc1ccc(C)cc1NC(=O)COC(=O)c1ccc([N+](=O)[O-])o1	2	-5	102	1.1	1.3
Cc1ccc(OCC(=O)N/N=C/C=C/c2ccco2)cc1C	1	39	102	0.6	1.4
SMILES	APP 5'UTR act	FLuc inh counter	STAT1 activator	FLuc act counter	NF-kB neuron act
CCOc1ncccc1C(=O)OCC(=O)c1ccc(C)c(C)c1	-4	17	107	0.8	1.3
O=C(COC(=O)c1ccco1)Nc1ccc2c(c1)OCCO2	5	69*	110	0.3	1.5
O=[N+]([O-])c1ccc(/C=C/c2ccc3cccc([N+](=O)[O-])c3n2)cc1	-12	2	112	1	1.1
COc1ccc(NS(=O)(=O)c2cccc(NC(=O)CCS(=O)(=O)c3ccccc3)c2)cc1	-11	-7	93	1.1	0.85
Clc1ccc(Nc2nc3cccnc3s2)cc1	152*	-1	148*	1	2.8
O=C(O)c1cccc(N/N=C/c2ccc(-c3ccccc3)cc2)c1	68	50	55	0.5	16*
CC(C)(C)NC(=O)C(c1cccs1)N(Cc1ccc(F)cc1)C(=O)c1csnn1 (stereo not drawn)	12	-2	91	1	1.2
